# Activity calls are given as the source filed them. No rule for the calls is given here.
# Test system: Coxsackievirus B2
# Test: Antiviral activity against Coxsackie virus type B2 virus infected in african green monkey Vero-76 cells after 3 days by plaque reduction assay
# Format: functional, organism-based
# Details: Enterovirus B, Vero 76, 72 h
# Summary of the method: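 Vero 76 cells seeded at 2 × 10^5 cells/well, grown overnight to confluence at 37 °C in 5% CO2, then infected at 50–100 PFU/well. Unadsorbed virus removed. Overlay of DMEM with 1% inactivated FCS and 0.75% methylcellulose, with or without serial compound dilutions. After 3 days at 37 °C, fixed and stained with crystal violet in PBS/50% ethanol; plaques counted. EC50 is the concentration reducing plaque number by 50%.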
row,Compound,EC50 [µM]
1,O=C1CCN(/N=N/c2ccccc2)CC1,13
2,c1ccc(/N=N/N2CCN(c3ccccc3)CC2)cc1,> 100
3,c1ccc(/N=N/N2CCCCC2)cc1,> 100
4,Brc1cccc(/N=N/N2CCCCC2)c1,> 85
5,Brc1ccc(/N=N/N2CCCC2)cc1,> 100

# Test system: not listed separately
# Test: Cytotoxicity against hamster BHK21 cells assessed as reduction in cell viability after 48 to 96 hrs by MTT assay
# Format: cell-based, Mesocricetus auratus, BHK-21
# Details: bhk-21
# Summary of the method: (§1)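 Mock-infected cells in maintenance medium, MDBK at 6 × 10^5 and BHK at 1 × 10^6 cells/mL initial density, with or without serial compound dilutions. Run in parallel with antiviral assays. Viability by MTT after 48–96 h at 37 °C, 5% CO2. CC50 = concentration reducing viability 50%.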
row,Compound,CC50 [µM]
1,O=C1CCN(/N=N/c2ccccc2)CC1,90
2,c1ccc(/N=N/N2CCN(c3ccccc3)CC2)cc1,> 100
3,c1ccc(/N=N/N2CCCCC2)cc1,> 100
4,Brc1cccc(/N=N/N2CCCCC2)c1,> 100
5,Brc1ccc(/N=N/N2CCCC2)cc1,> 100

# Test system: Vesicular stomatitis virus
# Test: Antiviral activity against Vesicular stomatitis virus after 2 days by plaque reduction assay
# Format: functional, organism-based
# Details: not given
row,Compound,Activity
1,O=C1CCN(/N=N/c2ccccc2)CC1,inactive
2,c1ccc(/N=N/N2CCN(c3ccccc3)CC2)cc1,inactive
3,c1ccc(/N=N/N2CCCCC2)cc1,inactive
4,Brc1cccc(/N=N/N2CCCCC2)c1,inactive
5,Brc1ccc(/N=N/N2CCCC2)cc1,inactive

# Test system: Yellow fever virus
# Test: Antiviral activity against Yellow fever virus infected in BHK-21 cells assessed as inhibition of virus-induced cytopathicity after 3 to 4 days by MTT assay
# Format: functional, organism-based
# Details: not given
row,Compound,EC50 [µM]
1,O=C1CCN(/N=N/c2ccccc2)CC1,> 90
2,c1ccc(/N=N/N2CCN(c3ccccc3)CC2)cc1,> 100
3,c1ccc(/N=N/N2CCCCC2)cc1,> 100
4,Brc1cccc(/N=N/N2CCCCC2)c1,> 100
5,Brc1ccc(/N=N/N2CCCC2)cc1,> 100

# Test system: Human immunodeficiency virus 1
# Test: Antiviral activity against HIV1 infected in human MT4 cells assessed as inhibition of virus-induced cytopathicity after 4 days by MTT assay
# Format: functional, organism-based
# Details: not given
row,Compound,inhibition
1,O=C1CCN(/N=N/c2ccccc2)CC1,inactive
2,c1ccc(/N=N/N2CCN(c3ccccc3)CC2)cc1,inactive
3,c1ccc(/N=N/N2CCCCC2)cc1,inactive
4,Brc1cccc(/N=N/N2CCCCC2)c1,inactive
5,Brc1ccc(/N=N/N2CCCC2)cc1,inactive

# Test system: Poliovirus 1
# Test: Antiviral activity against Human poliovirus 1 strain Sabin after 2 days by plaque reduction assay
# Format: functional
# Details: Enterovirus C, 48 h
row,Compound,EC50 [µM]
1,O=C1CCN(/N=N/c2ccccc2)CC1,> 60
2,c1ccc(/N=N/N2CCN(c3ccccc3)CC2)cc1,> 100
3,c1ccc(/N=N/N2CCCCC2)cc1,> 100
4,Brc1cccc(/N=N/N2CCCCC2)c1,> 85
5,Brc1ccc(/N=N/N2CCCC2)cc1,51

# Test system: Mammalian orthoreovirus 1
# Test: Antiviral activity against Reovirus-1 infected in BHK-21 cells assessed as inhibition of virus-induced cytopathicity after 3 to 4 days by MTT assay
# Format: functional, organism-based
# Details: Mammalian orthoreovirus 1, BHK-21
# Summary of the method: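 BHK-21 cells seeded at 5 × 10^4 cells/well, grown overnight to confluent monolayers at 37 °C in 5% CO2, then infected at m.o.i. 0.01 in serum-free medium. One hour later, MEM Earle's with 1% final inactivated FCS added, with or without serial compound dilutions. Viability read by MTT after 3–4 days at 37 °C. EC50 is the concentration giving 50% protection from cytopathogenicity.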
row,Compound,EC50 [µM]
1,O=C1CCN(/N=N/c2ccccc2)CC1,> 90
2,c1ccc(/N=N/N2CCN(c3ccccc3)CC2)cc1,> 100
3,c1ccc(/N=N/N2CCCCC2)cc1,> 100
4,Brc1cccc(/N=N/N2CCCCC2)c1,> 100
5,Brc1ccc(/N=N/N2CCCC2)cc1,> 100

# Test system: Vero
# Test: Cytotoxicity against african green monkey Vero 76 cells by crystal violet staining
# Format: cell-based
# Details: chlorocebus sabaeus, vero
# Summary of the method: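 Mock-infected Vero 76 seeded at 4 × 10^5 cells/mL, run in parallel with plaque assays, with or without serial compound dilutions. Cell number of monolayers determined by crystal violet staining. CC50 = concentration reducing viable cell number 50%.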
row,Compound,CC50 [µM]
1,O=C1CCN(/N=N/c2ccccc2)CC1,60
2,c1ccc(/N=N/N2CCN(c3ccccc3)CC2)cc1,≥ 100
3,c1ccc(/N=N/N2CCCCC2)cc1,> 100
4,Brc1cccc(/N=N/N2CCCCC2)c1,85
5,Brc1ccc(/N=N/N2CCCC2)cc1,≥ 100

# Test system: Vaccinia virus
# Test: Antiviral activity against Vaccinia virus after 3 days by plaque reduction assay
# Format: functional, organism-based
# Details: Orthopoxvirus vaccinia
row,Compound,Activity
1,O=C1CCN(/N=N/c2ccccc2)CC1,inactive
2,c1ccc(/N=N/N2CCN(c3ccccc3)CC2)cc1,inactive
3,c1ccc(/N=N/N2CCCCC2)cc1,inactive
4,Brc1cccc(/N=N/N2CCCCC2)c1,inactive
5,Brc1ccc(/N=N/N2CCCC2)cc1,inactive

# Test system: Human alphaherpesvirus 1
# Test: Antiviral activity against HSV1 infected in Vero-76 cells after 3 days by plaque reduction assay
# Format: functional, organism-based
# Details: Human alphaherpesvirus 1, Vero 76, 72 h
row,Compound,EC50 [µM]
1,O=C1CCN(/N=N/c2ccccc2)CC1,> 60
2,c1ccc(/N=N/N2CCN(c3ccccc3)CC2)cc1,> 100
3,c1ccc(/N=N/N2CCCCC2)cc1,> 100
4,Brc1cccc(/N=N/N2CCCCC2)c1,> 85
5,Brc1ccc(/N=N/N2CCCC2)cc1,> 100

# Test system: Respiratory syncytial virus
# Test: Antiviral activity against Respiratory syncytial virus A2 infected in Vero-76 cells after 5 days by plaque reduction assay
# Format: functional, organism-based
# Details: human respiratory syncytial virus, A2, Vero 76, 120 h
row,Compound,EC50 [µM]
1,O=C1CCN(/N=N/c2ccccc2)CC1,> 60
2,c1ccc(/N=N/N2CCN(c3ccccc3)CC2)cc1,8
3,c1ccc(/N=N/N2CCCCC2)cc1,> 100
4,Brc1cccc(/N=N/N2CCCCC2)c1,> 85
5,Brc1ccc(/N=N/N2CCCC2)cc1,> 100

# Test system: MT4
# Test: Cytotoxicity against human MT4 cells after 96 hrs by MTT assay
# Format: cell-based
# Details: mt4, 96 h
# Summary of the method: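 Exponentially growing mock-infected MT-4 seeded at 1 × 10^5 cells/mL in RPMI-1640 with 10% FCS, penicillin and streptomycin. Incubated with or without serial compound dilutions at 37 °C, 5% CO2. Viability by MTT after 96 h. CC50 = concentration reducing viability 50%.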
row,Compound,CC50 [µM]
1,O=C1CCN(/N=N/c2ccccc2)CC1,> 100
2,c1ccc(/N=N/N2CCN(c3ccccc3)CC2)cc1,33
3,c1ccc(/N=N/N2CCCCC2)cc1,> 100
4,Brc1cccc(/N=N/N2CCCCC2)c1,> 100
5,Brc1ccc(/N=N/N2CCCC2)cc1,> 100

# Test system: not listed separately
# Test: Cytotoxicity against MDBK cells after 48 to 96 hrs by MTT assay
# Format: cell-based, Bos taurus
# Details: cattle, mdbk
# Summary of the method: as §1
row,Compound,CC50 [µM]
1,O=C1CCN(/N=N/c2ccccc2)CC1,≥ 100
2,c1ccc(/N=N/N2CCN(c3ccccc3)CC2)cc1,> 100
3,c1ccc(/N=N/N2CCCCC2)cc1,> 100
4,Brc1cccc(/N=N/N2CCCCC2)c1,> 100
5,Brc1ccc(/N=N/N2CCCC2)cc1,> 100
